From ChEMBL document CHEMBL1121783, “Potential inhibitors of nucleotide biosynthesis. 1. Nitrosoureidonucleosides. 2” (J Med Chem, 1981) come the findings set out here.

In general, half-life refers to the time in which the quantity being followed falls by half. Low readings indicate fast loss, high ones slow loss. As usually defined, the ILS is how much longer treated animals lived than controls. Broadly, the inhibition is the share of the control response that was lost under treatment.

Activity calls are given as the source filed them. The calls are words filed in the database; no cut-off is given here.

Data set [1] can be described thus: Half-life in pH 7 phosphate buffer by using high-performance LC method.
Data set [2] in a line: Half-life in plasma by using UV method. In kind it is ADME, cell-free.
Data set [3] has as its system HEp-2. Nature of the data set: Growth, % of control, at a dose of 20 ug/ml against growth of H.Ep.-2 cells; 75-80%. As to conditions: Homo sapiens.
In data set [4] the test system is HEp-2. The data set is described as above. As to conditions: Homo sapiens. This is another data set of the same source.
A short description of data set [5]: Half-life in pH 7 phosphate buffer by using high-performance LC method. This is another data set of the same source.
Data set [6] has as its system P388. Nature of the data set: Activity at a dose of 200 mg/kg for 9 days against P388 leukemia cells. In kind it is functional. As to conditions: Mus musculus, P388, 216 h. The method, boiled down: (§1)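 P388 leukemia test: the compound was given daily for 9 days at 200 or 400 mg/kg. Activity is reported as percent increase in life span (ILS).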
In data set [7] the test system is P388. Nature of the data set: Activity at a dose of 400 mg/kg against P388 leukemia cells. It counts as functional. As to conditions: Mus musculus. A digest of the protocol:
as §1

The nature of data set [8]: Activity against hypoxanthine phosphoribosyltransferase; Not significant. In kind it is functional.
Data set [9] has as its system Nucleic Acid. Description: Percent inhibitory activity dose at 100 ug/mL to inhibit the incorporation of hypoxanthine and gaunine in DNA. In kind it is functional.
Data set [10] concerns Nucleic Acid. Nature of the data set: Percent inhibitory activity dose at 100 ug/mL to inhibit the incorporation of hypoxanthine and gaunine in RNA. It counts as functional.
In data set [11] the test system is P388. Description: Activity against P388 leukemia cells; Inactive. In kind it is functional. The settings on record: Mus musculus. The method, boiled down:
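In vivo P388 leukemia model; compound given daily for 9 days; activity scored as percent increase in life span (ILS).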

The nature of data set [12]: Half-life in pH 7 phosphate buffer by using high-performance LC method. This is another data set of the same source.

`Cc1cn(C2CC(O)C(C(=O)NCCNC(=O)N(C)N=O)O2)c(=O)[nH]c1=O` (configuration not stated) had a half-life in data set [1] of 29 h.

`O=NN(CCNC(=O)[C@H]1OC(n2cnc3c(O)ncnc32)[C@H](O)[C@@H]1O)C(=O)NC1CCCCC1` (some centres not stated) showed a half-life in [1] of 12 h. Compared with the last compound, the half-life is about 2.4-fold lower.

On to `Cc1cn(C2C[C@H](O)[C@@H](C(=O)NCCN(N=O)C(=O)NC3CCCCC3)O2)c(=O)[nH]c1=O` (some centres not stated), for which the half-life in data set [2] is 11 h.

For `CN(N=O)C(N)=O` [N-METHYL-N-NITROSUREA], the half-life in data set [1] is 0.12 h.

In data set [1], `O=NN(CCCl)C(=O)NC1CCCCC1` [LOMUSTINE] had a half-life of 0.88 h.

`CNC(=O)NCCNC(=O)[C@H]1OC(n2cnc3c(O)ncnc32)[C@H](O)[C@@H]1O` (some centres not stated): the growth, % of control at 20 µg/mL in data set [3] is 75%.

With `CNC(=O)NCCNC(=O)C1OC(n2cc(C)c(=O)[nH]c2=O)CC1O` (configuration not stated), the growth, % of control at 20 µg/mL in [3] turned out to be 75%.

As to `O=NN(CCNC(=O)[C@H]1OC(n2ccc(=O)[nH]c2=O)[C@H](O)[C@@H]1O)C(=O)NC1CCCCC1` (some centres not stated), the growth, % of control at 20 µg/mL in data set [4] stood at 75%. Moreover, the half-life in [5] was 8 h.

Take `CN(N=O)C(=O)NCCNC(=O)[C@H]1OC(n2ccc(=O)[nH]c2=O)[C@H](O)[C@@H]1O` (some centres not stated): in data set [6], the ILS at 200 mg/kg worked out at 28%. Further, in data set [5], the half-life was 17 h. Further, the ILS at 400 mg/kg in [7] is 26%.

For `CN(N=O)C(=O)NCCNC(=O)[C@H]1OC(n2cnc3c(O)ncnc32)[C@H](O)[C@@H]1O` (some centres not stated), the inhibition result in data set [8] and in data set [11] was “inactive” in each case. In addition, the inhibition in data set [9] came out at 35%; in data set [10], 61%. This compound gave a half-life in data set [12] of 127 h.
